Results: PMC7203693 (ACS Omega, 2020)

Tests used:
PC12 cells = assay: Cytotoxicity in PC12 cells; format: cell-based; details: 10 μM, 24 h
In short: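 PC12 cells were grown in DMEM with 10% FBS and penicillin/streptomycin (37 °C, 5% CO2), seeded at 10⁵/well and left 24 h. Test compound (DMSO stock diluted in medium) was given at 10 μM for 24 h, with edaravone as positive control. MTT was added for 2 h, formazan was dissolved in DMSO, and absorbance was read at 490 nm.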

AD model rats [1] = assay: Morris water maze in Aβ25-35-induced AD model rats; format: in vivo; details: compared to the model rats (p < 0.05)
In short: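 Pool 180 cm wide, water at 25 ± 1 °C, hidden platform 2 cm submerged. Training: four 2-min trials daily (30 min apart) for 5 days. Escape latency and swim path were video-tracked. Probe trial: platform removed, 2-min swim, crossings counted. Mean ± SEM, t-test.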

AD model rats [2] = assay: Open-field test in Aβ25-35-induced AD model rats; format: in vivo; details: for total distance moved in open field: AD rats, Aβ model group 17.34 ± 3.88
In short: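 After 1 h acclimation, each rat explored a dimly lit 100 × 100 × 50 cm box for 2 min, with 70% ethanol cleaning between trials. Video gave total distance and central-zone time. Mean ± SEM, t-test.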

Aβ1-42 = assay: Immunohistochemistry for Aβ1-42 in hippocampus of AD model rats; format: in vivo; details: AD rats, 10, 20 mg/kg, compared with the model group (p < 0.05)
In short: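 Hippocampal sections from five rats: endogenous peroxidase blocked, 5% normal goat serum in 0.3% Triton/PBS, rabbit anti-Aβ1-42 (1:300) overnight at 4 °C, biotinylated goat anti-rabbit (1:500) 1 h at room temperature, then DAB for 10 min.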

ICR mice = assay: Acute oral toxicity test in mice; format: in vivo; details: for deaths: 10 animals; for deaths / death rate: 14 day
In short: (§1)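 ICR mice (18–22 g, half male, half female), seven groups of 10. Single oral gavage of 1310, 1638, 2048, 2560, 3200 or 4000 mg/kg, suspended in 0.5% carboxymethyl cellulose; the control group received vehicle. General behaviour, toxicity signs and mortality were followed for 14 days. LD50 was estimated by log-probit regression of mortality.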

[3] = Acute oral toxicity test in mice; format: in vivo; details: both, ICR, mouse, in vivo, po
In short: as §1

AD model rats [4] = assay: HE staining of hippocampus CA3 region of AD model rats; format: in vivo; details: AD rats, 5, 10, and 20 mg/kg
AD model rats [5] = assay: Nissl staining of hippocampal CA1 region of AD model rats; format: in vivo; details: 10 and 20 mg/kg groups
In short: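 Brains were paraformaldehyde-postfixed and cryoprotected in 30% sucrose. Frozen 25 μm hippocampal sections were stained with 2% cresyl violet for 5 min. Necrotic CA1 cells were counted by light microscopy (n = 5 rats/group, three sections per rat).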

AChE = AChE (Homo sapiens, UniProt P22303); assay: biochemical
AChE, sequence (P22303 32-614): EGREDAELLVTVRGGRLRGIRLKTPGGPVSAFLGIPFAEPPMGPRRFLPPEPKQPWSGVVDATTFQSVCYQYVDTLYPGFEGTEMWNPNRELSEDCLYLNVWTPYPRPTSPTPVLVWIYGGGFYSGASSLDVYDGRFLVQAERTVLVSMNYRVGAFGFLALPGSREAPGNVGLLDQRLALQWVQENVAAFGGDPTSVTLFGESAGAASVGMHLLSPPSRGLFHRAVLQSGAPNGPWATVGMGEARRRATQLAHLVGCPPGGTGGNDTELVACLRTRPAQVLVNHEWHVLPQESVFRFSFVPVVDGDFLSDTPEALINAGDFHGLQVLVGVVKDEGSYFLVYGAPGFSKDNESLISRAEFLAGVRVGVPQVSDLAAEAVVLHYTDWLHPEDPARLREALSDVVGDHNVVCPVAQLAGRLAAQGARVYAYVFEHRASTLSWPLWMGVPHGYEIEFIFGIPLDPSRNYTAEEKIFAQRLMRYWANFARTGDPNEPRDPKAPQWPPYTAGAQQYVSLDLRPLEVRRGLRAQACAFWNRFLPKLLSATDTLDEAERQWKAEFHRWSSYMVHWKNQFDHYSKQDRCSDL

AD model rats [6] = assay: Bielschowsky silver staining of hippocampus of AD model rats; format: in vivo; details: AD rats, 10, 20 mg/kg, versus AD model group
In short: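 SD rats (8 weeks, 280 ± 10 g) got bilateral hippocampal Aβ25-35 (10 μg in 2 μL, pre-aggregated 4 days at 37 °C); sham rats got saline. Formalin-fixed paraffin coronal sections (40 μm) were stained by modified Bielschowsky silver (20% AgNO3, ammoniacal silver), and positive neurons were counted at 10 × 40.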

[7] = mice, single oral dose 1310 mg/kg
[8] = mice, single oral dose 1638 mg/kg
[9] = mice, single oral dose 2048 mg/kg
[10] = mice, single oral dose 2560 mg/kg
[11] = mice, single oral dose 3200 mg/kg
[12] = mice, single oral dose 4000 mg/kg

Structure (SMILES): COc1c(OC(=O)N(C)c2ccccc2)cc2oc3cc4c(c(O)c3c(=O)c2c1CC=C(C)C)C=CC(C)(C)O4 [AMG-1, 5-Hydroxy-8-methoxy-2,2-dimethyl-7-(3-methylbut-2-en-1-yl)-6-oxo-2,6-dihydropyrano[3,2-b]xanthen-9-yl methyl(phenyl)carbamate]
- inhibition ratio (cytotoxic effect, cell proliferation) (PC12 cells): 7.2%
- time in the target quadrant (AD model rats [1]; probe trial): significantly more time
- time to reach the place of the removed platform (AD model rats [1]; probe trial): significantly less time
- escape latency in Morris water maze (AD model rats [1]; retention phase): significant improvements
- total distance traveled in Morris water maze (AD model rats [1]; retention phase): significant improvements
- time spent in the central zone in open field (AD model rats [2]; AD rats, 5, 10, 20 mg/kg oral 30 days, compared to the Aβ model group): dose-dependent increase
- total distance moved in open field (AD model rats [2]; AMG-1 20 mg/kg oral once daily 30 days): 28.55 ± 6.87 m
- expression of Aβ1-42 in hippocampus (immunohistochemistry) (Aβ1-42): significantly reduced expression
- toxicity at the dose for administration (ICR mice; level of 20 mg/kg or less): no obvious toxicity
- signs of toxicity (ICR mice; mice, acute oral toxicity experiment period): messy furs and loose gray stool around the anus
- time found dead after administration (ICR mice; mice, highest dosed group 4000 mg/kg oral): 16 to 48 h
- deaths (ICR mice; [7]): 0
- death rate (ICR mice; [7]): 0%
- deaths (ICR mice; [8]): 1
- death rate (ICR mice; [8]): 10%
- deaths (ICR mice; [9]): 4
- death rate (ICR mice; [9]): 40%
- deaths (ICR mice; [10]): 6
- death rate (ICR mice; [10]): 60%
- deaths (ICR mice; [11]): 7
- death rate (ICR mice; [11]): 70%
- deaths (ICR mice; [12]): 9
- death rate (ICR mice; [12]): 90%
- LD50 at 14 day [3]: 2470 mg/kg
- pyramidal cell morphology and density, hippocampus CA3 (HE staining) (AD model rats [4]): better cell morphology and density than those in the model group
- neuronal damage in hippocampal CA1 (Nissl staining) (AD model rats [5]): significantly attenuated
- IC50 (AChE): 52.6 ± 11.3 µM
- number of senile plaques in hippocampus (silver staining) (AD model rats [6]): less

Structure (SMILES): CCN(C(=O)Oc1cc2oc3cc4c(c(O)c3c(=O)c2c(CC=C(C)C)c1OC)C=CC(C)(C)O4)c1ccccc1 [AMG-2, 5-Hydroxy-8-methoxy-2,2-dimethyl-7-(3-methylbut-2-en-1-yl)-6-oxo-2,6-dihydropyrano[3,2-b]xanthen-9-yl ethyl(phenyl)carbamate]
- inhibition ratio (cytotoxic effect, cell proliferation) (PC12 cells): 6.7%
- IC50 (AChE): 35.1 ± 9.38 µM

Structure (SMILES): COc1c(OC(=O)N(C)c2ccccc2C)cc2oc3cc4c(c(O)c3c(=O)c2c1CC=C(C)C)C=CC(C)(C)O4 [AMG-3, 5-Hydroxy-8-methoxy-2,2-dimethyl-7-(3-methylbut-2-en-1-yl)-6-oxo-2,6-dihydropyrano[3,2-b]xanthen-9-yl methyl(o-tolyl)carbamate]
- inhibition ratio (cytotoxic effect, cell proliferation) (PC12 cells): 5.9%
- IC50 (AChE): 32.9 ± 7.78 µM

Structure (SMILES): COc1cc2c(cc1OC)C(=O)C(CC1CCN(Cc3ccccc3)CC1)C2 (stereo not drawn) [donepezil, reference compound]
- total distance moved in open field (AD model rats [2]; donepezil 1 mg/kg oral once daily 30 days): 31.37 ± 7.14 m

Structure (SMILES): CC1=NN(c2ccccc2)C(=O)C1 [edaravone, reference compound]
- inhibition ratio (cytotoxic effect, cell proliferation) (PC12 cells): 0%

Structure (SMILES): COc1c(O)cc2oc3cc(O)c(CC=C(C)C)c(O)c3c(=O)c2c1CC=C(C)C [α-M, 1,3,6-trihydroxy-7-methoxy-2,8-bis(3-methylbut-2-en-1-yl)-9H-xanthen-9-one, reference compound]
- inhibition ratio (cytotoxic effect, cell proliferation) (PC12 cells): 73.1%
- IC50 (AChE): 34.3 ± 6.06 µM
